Blank lines part the entries; values can stand above or below the molecule they belong to. Activity calls are given as the source filed them. The calls are words filed in the database; no cut-off is given here.
Legend:
[1] = target: T1, Muscarinic acetylcholine receptor M2 (Homo sapiens) (UniProt P08172); test: Binding affinity to human muscarinic acetylcholine receptor M2 expressed in CHOK9 cell homogenates at Kd in presence of 500-fold excess atropine after 2 hrs by liquid scintillation counting assay relative to control; details: tested as the 3H-labelled form
T1 sequence (whole entry): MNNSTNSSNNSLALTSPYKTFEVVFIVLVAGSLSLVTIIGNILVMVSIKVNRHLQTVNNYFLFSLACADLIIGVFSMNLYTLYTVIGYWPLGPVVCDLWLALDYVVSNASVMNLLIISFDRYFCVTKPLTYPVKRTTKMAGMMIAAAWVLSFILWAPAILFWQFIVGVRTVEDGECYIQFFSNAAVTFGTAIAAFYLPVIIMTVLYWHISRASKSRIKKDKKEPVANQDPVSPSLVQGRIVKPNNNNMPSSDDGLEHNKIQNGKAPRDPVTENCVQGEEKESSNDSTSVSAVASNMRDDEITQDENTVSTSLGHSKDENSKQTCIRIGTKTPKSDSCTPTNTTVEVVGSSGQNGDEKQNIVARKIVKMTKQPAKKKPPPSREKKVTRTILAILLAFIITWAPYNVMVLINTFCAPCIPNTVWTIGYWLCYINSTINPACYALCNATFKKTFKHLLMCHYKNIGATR
Method in brief: (§1)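 CHO-hM2 cell homogenates (25–30 μg protein/well) in L15 medium with 1% BSA, 23 ± 1 °C, 2 h with tritiated dimeric radioligand. Competition used 0.5 nM radioligand; additional 0.4, 1, 2 and 4 nM in W84 experiments. […] Four-parameter logistic fits; at least three experiments in triplicate.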

[2] = target: T2, Muscarinic acetylcholine receptor M4 (Homo sapiens, UniProt P08173); test: Displacement of [3H]NMS from human muscarinic acetylcholine receptor M4 expressed in CHOK9 cells after 3 hrs by liquid scintillation counting assay; type: cell-based
T2 sequence (P08173 whole entry): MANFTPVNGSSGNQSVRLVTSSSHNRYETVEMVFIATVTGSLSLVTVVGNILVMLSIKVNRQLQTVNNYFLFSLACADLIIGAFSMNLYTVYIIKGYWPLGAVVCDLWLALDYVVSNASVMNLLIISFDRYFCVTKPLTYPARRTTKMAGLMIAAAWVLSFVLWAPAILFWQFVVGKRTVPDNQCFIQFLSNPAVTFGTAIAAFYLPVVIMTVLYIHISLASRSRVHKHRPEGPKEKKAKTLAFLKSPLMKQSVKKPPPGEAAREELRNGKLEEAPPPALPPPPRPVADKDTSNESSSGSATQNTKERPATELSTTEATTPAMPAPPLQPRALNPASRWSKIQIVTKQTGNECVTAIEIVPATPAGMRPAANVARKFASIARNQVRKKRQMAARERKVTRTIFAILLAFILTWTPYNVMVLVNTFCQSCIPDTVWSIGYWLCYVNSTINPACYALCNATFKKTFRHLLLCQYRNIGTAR

[3] = target: T3, Muscarinic acetylcholine receptor M2 (Homo sapiens, UniProt P08172); test: (§2) Displacement of [3H]NMS from human muscarinic acetylcholine receptor M2 expressed in CHOK9 cells after 3 hrs by liquid scintillation counting assay; type: cell-based
T3 sequence (P08172 whole entry): T1 sequence (whole entry)

[4] = Chemical stability of the compound in PBS buffer at pH 7.4 after 48 hrs by HPLC analysis; type: physicochemical; details: pH 7.4, 48 h
Method in brief: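 Compound at 100 μM final (from 10 mM stock) in PBS pH 7.4 at 22 ± 1 °C; samples taken at 0, 24 and 48 h, mixed with acetonitrile/1% aq TFA 2:8, analysed by RP-HPLC at 220 nm.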

[5] = target: Muscarinic acetylcholine receptor M3 (Homo sapiens, UniProt P20309); test: Displacement of [3H]NMS from human muscarinic acetylcholine receptor M3 expressed in CHOK9 cells after 3 hrs by liquid scintillation counting assay; type: cell-based
Sequence of Muscarinic acetylcholine receptor M3 (P20309 whole entry): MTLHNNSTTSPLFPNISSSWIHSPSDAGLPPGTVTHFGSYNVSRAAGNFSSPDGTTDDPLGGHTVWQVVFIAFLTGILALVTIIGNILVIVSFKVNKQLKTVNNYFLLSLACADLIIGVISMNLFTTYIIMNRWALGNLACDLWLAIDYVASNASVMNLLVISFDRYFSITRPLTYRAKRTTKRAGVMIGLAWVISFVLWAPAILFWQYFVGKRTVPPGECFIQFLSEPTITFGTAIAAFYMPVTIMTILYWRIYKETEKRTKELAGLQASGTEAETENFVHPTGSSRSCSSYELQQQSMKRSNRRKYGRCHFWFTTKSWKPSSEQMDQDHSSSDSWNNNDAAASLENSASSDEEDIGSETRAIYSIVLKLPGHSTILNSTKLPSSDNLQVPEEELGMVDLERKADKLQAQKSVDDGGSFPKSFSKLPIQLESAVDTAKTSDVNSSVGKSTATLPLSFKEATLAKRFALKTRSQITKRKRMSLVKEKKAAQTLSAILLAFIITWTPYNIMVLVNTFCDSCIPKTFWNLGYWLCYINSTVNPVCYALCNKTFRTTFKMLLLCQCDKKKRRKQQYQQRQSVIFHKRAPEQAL

[6] = target: T4, Muscarinic acetylcholine receptor M5 (Homo sapiens, UniProt P08912); test: Displacement of [3H]NMS from human muscarinic acetylcholine receptor M5 expressed in CHOK9 cells after 3 hrs by liquid scintillation counting assay; type: cell-based
T4 sequence (P08912 whole entry): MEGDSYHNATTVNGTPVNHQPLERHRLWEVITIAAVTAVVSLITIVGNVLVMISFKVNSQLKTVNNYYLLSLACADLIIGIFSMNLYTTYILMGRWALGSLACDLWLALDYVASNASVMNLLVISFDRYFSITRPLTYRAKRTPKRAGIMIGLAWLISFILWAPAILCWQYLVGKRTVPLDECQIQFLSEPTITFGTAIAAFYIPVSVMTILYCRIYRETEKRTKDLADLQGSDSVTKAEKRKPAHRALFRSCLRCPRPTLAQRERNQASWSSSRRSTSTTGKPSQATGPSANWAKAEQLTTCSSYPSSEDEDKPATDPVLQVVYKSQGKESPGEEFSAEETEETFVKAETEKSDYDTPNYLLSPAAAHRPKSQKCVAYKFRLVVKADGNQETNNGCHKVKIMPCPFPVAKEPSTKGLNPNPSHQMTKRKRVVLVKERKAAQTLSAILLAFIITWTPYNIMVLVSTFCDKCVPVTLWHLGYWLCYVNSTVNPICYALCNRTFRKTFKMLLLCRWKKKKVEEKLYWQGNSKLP

[7] = target: T1, Muscarinic acetylcholine receptor M2 (Homo sapiens); test: Binding affinity to human muscarinic acetylcholine receptor M2 expressed in live adherent CHOK9 cells at Kd in presence of 500-fold excess atropine after 2 hrs by liquid scintillation counting assay relative to control; type: cell-based; details: tested as the 3H-labelled form
Method in brief: (§3)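 Live adherent CHO-hM2 cells in L15 medium with 1% BSA, 23 ± 1 °C, 2 h incubation. Competition at 2 nM radioligand; additional 4, 8, 15 and 30 nM in W84 experiments. […] Saturation data fitted one-site; competition by four-parameter logistic fits; at least three experiments in triplicate.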

[8] = target: T5, Muscarinic acetylcholine receptor M1 (Homo sapiens, UniProt P11229); test: Displacement of [3H]NMS from human muscarinic acetylcholine receptor M1 expressed in CHOK9 cells after 3 hrs by liquid scintillation counting assay; type: cell-based
T5 sequence (P11229 whole entry): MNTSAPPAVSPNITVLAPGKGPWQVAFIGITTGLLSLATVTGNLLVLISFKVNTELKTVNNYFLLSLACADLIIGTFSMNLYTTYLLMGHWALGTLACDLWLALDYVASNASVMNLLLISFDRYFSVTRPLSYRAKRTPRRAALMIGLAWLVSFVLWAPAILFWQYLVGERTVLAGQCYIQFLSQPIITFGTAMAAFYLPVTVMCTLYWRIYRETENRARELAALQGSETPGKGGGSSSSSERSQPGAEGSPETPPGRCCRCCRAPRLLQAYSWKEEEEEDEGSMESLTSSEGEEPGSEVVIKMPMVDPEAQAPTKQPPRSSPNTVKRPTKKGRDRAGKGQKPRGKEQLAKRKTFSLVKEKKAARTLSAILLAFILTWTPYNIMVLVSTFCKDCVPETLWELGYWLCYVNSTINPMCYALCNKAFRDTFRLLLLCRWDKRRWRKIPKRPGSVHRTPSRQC

[9] = target: T1, Muscarinic acetylcholine receptor M2 (Homo sapiens); test: (§4) Binding affinity to human muscarinic acetylcholine receptor M2 expressed in live adherent CHOK9 cells after 2 hrs by liquid scintillation counting assay; type: cell-based; details: tested as the 3H-labelled form; method in brief: as §3
[10] = target: T1, Muscarinic acetylcholine receptor M2 (Homo sapiens); test: Binding affinity to human muscarinic acetylcholine receptor M2 expressed in CHOK9 cell homogenate after 2 hrs by liquid scintillation counting assay; details: tested as the 3H-labelled form; method in brief: as §1
[11] = target: T1, Muscarinic acetylcholine receptor M2 (Homo sapiens); test: as §2; type: cell-based
[12] = target: Muscarinic acetylcholine receptor M2 (Homo sapiens) (UniProt P08172); test: Displacement of [3H]UNSW-MK259 from human muscarinic acetylcholine receptor M2 expressed in CHOK9 cells at <100 uM after 3 hrs by liquid scintillation counting assay
[13] = target: Muscarinic acetylcholine receptor M2 (Homo sapiens) (UniProt P08172); test: Displacement of [3H]NMS from human muscarinic acetylcholine receptor M2 expressed in CHOK9 cells at <100 uM after 3 hrs by liquid scintillation counting assay
[14] = target: T3, Muscarinic acetylcholine receptor M2; test: Ratio of binding affinity to human muscarinic acetylcholine receptor M2 expressed in CHOK9 cells assessed as dissociation rate constant to binding affinity to human muscarinic acetylcholine receptor M2 expressed in CHOK9 cells assessed as association rate constant; type: cell-based
[15] = target: T3, Muscarinic acetylcholine receptor M2; test: Binding affinity to human muscarinic acetylcholine receptor M2 expressed in live adherent CHOK9 cells assessed as saturation binding after 2 hrs by liquid scintillation counting assay
[16] = target: T3, Muscarinic acetylcholine receptor M2; test: as §4; type: cell-based; method in brief: as §3
[17] = target: T1, Muscarinic acetylcholine receptor M2 (Homo sapiens)

- Activity [1]: < 15%
- Ki [2]: 3.63 nM
- Ki ([3]; read-out: pKi (converted)): 0.708 nM
- Stability [4]: Stable
- Ki [5]: 200 nM
- Ki [6]: 77.6 nM
- Activity [7]: > 60%
- Ki [8]: 7.08 nM
- Bmax (disintegrations/minute) [9]: 3800
- Bmax (disintegrations/minute) [10]: 4900
SMILES: CCC(=O)NC1CN(CCCCC2CCN(CC(=O)N3c4ccccc4NC(=O)c4ccccc43)CC2)CCN(CCCCC2CCN(CC(=O)N3c4ccccc4NC(=O)c4ccccc43)CC2)C1.O=C(O)C(F)(F)F.O=C(O)C(F)(F)F.O=C(O)C(F)(F)F.O=C(O)C(F)(F)F

- inhibition [11]: Active
SMILES: O=C1Nc2ccccc2N(C(=O)CN2CCN(CC(=O)N3c4ccccc4NC(=O)c4ccccc43)CC2)c2ccccc21

- inhibition [12]: inactive
- inhibition [13]: inactive
SMILES: CCC(=O)NCCNC(=O)CCc1c[nH]cn1

- Ki ([3]; read-out: Ki): 0.76 nM
- Kd [14]: 0.7 nM
- Kd [15]: 0.87 nM
- Kd [16]: 0.87 nM
SMILES: [3H]CC([3H])C(=O)NCCNC(=O)CCc1cn(CCCCC2CCN(CC(=O)N3c4ccccc4NC(=O)c4ccccc43)CC2)cn1 (stereo not drawn)

SMILES: Cc1c(Cl)c(OCC(=O)N2CCN(C)CC2)nc2sc(C(=O)NC3CC3)c(N)c12
- pKb [17]: 5.77

Source: ChEMBL document CHEMBL4049434, “Radiolabeled Dibenzodiazepinone-Type Antagonists Give Evidence of Dualsteric Binding at the M2 Muscarinic Acetylcholine Receptor” (J Med Chem, 2017)
